For test [1], the target named is T1, Cannabinoid receptor 2 (Homo sapiens, UniProt P34972). The experiment in a line: Binding affinity against human CB2 receptor expressed in CHO cells by using WIN-55212-2 Mesylate [573H] as Radioactive tracer. In kind it is cell-based. In a few lines:
(§1)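 Membranes (50 µg) from CHO-K1 cells expressing human CB2 or CB1. Tracer is [5,7-3H]WIN 55,212-2 mesylate for CB2 and CP55,940 for CB1, routinely at 10 nM. Incubated with test compound in HEPES pH 7.4 buffer (EDTA, MgCl₂, 0.3% BSA) for 2 h at room temperature with shaking. Bound label is collected by filtration and counted by scintillation. Single-point values are % inhibition at […] test compound.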

Test [2] concerns the target T1, Cannabinoid receptor 2. The experiment in a line: Displacement of WIN-55212-2-Mesylate [573H] from human CB2 receptor expressed in CHO cells at 100 nM. In kind it is cell-based. In a few lines:
as §1

For a further test, the species on record is Mus musculus. The experiment in a line: Inhibition of LPS-induced nuclear factor-kappa B (NFkB) activation and TNF production in mouse. It is filed as functional, organism-based. The gist of the method: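 Female Balb/c mice, 6–8 weeks old, n=8 per group, received LPS (E. coli 0111:B4) at 50 ug/kg i.p. in sterile saline. Blood was taken 90 min later and serum TNF-α measured by ELISA. Compound was dosed i.v. or orally, as solutions in various vehicles, before or at the time of LPS injection.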

Test [3] deals with Cannabinoid receptor (Homo sapiens) (UniProt P34972+P21554). Briefly: Ratio of binding affinity of the CB1 receptor to that of CB2 receptor; NT means not tested. It is filed as protein assay. In a few lines: as §1
Sequence of Cannabinoid receptor (Homo sapiens) (P21554 whole entry, looked up): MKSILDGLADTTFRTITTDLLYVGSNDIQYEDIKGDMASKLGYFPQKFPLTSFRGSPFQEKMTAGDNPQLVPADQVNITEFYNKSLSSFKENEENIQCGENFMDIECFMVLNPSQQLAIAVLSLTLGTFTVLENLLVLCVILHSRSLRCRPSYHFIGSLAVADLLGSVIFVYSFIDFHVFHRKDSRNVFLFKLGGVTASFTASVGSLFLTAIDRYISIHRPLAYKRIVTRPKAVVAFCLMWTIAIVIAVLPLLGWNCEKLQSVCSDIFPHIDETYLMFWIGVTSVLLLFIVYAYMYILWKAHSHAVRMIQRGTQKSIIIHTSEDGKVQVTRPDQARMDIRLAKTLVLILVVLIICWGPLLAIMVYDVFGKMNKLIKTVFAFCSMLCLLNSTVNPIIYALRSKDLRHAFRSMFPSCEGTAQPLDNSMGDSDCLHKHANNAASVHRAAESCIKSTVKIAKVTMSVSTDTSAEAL
Sequence of Cannabinoid receptor (Homo sapiens) (P34972 whole entry, looked up): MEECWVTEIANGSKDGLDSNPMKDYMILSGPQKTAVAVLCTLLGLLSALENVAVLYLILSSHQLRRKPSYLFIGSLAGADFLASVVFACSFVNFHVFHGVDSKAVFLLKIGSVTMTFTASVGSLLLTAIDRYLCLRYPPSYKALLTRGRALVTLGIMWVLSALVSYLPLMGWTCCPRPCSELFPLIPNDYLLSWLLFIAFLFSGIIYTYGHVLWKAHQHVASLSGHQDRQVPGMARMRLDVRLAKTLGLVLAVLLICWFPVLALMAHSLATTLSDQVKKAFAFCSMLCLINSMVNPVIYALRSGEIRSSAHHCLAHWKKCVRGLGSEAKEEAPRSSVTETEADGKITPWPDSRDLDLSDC
In test [4] the target is T1, Cannabinoid receptor 2. Briefly: Binding affinity against human Cannabinoid receptor 2 expressed in CHO cells by using WIN-55212-2 Mesylate [573H] as Radioactive tracer. It is filed as cell-based. The gist of the method: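 Membranes (50 µg) from CHO-K1 cells expressing human CB2 or CB1. Incubated with test compound in HEPES pH 7.4 buffer (EDTA, MgCl₂, 0.3% BSA) for 2 h at room temperature with shaking. Bound label is collected by filtration and counted by scintillation.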

Test [5] concerns the target T2, Cannabinoid receptor 1 (Homo sapiens, UniProt P21554). Briefly: Binding affinity against human Cannabinoid receptor 1 expressed in CHO cells by using CP-55940 as Radioactive tracer at 1 uM. It is filed as cell-based.
Test [6] addresses T2, Cannabinoid receptor 1. Briefly: Binding affinity against human Cannabinoid receptor 1 expressed in CHO cells by using CP-55940 as Radioactive tracer. In kind it is cell-based.

T2 sequence (P21554 whole entry): as the sequence (P21554 whole entry, looked up) above
T1 sequence (P34972 whole entry): as the sequence (P34972 whole entry, looked up) above

For orientation: Ki means a measure of affinity in units of concentration, obtained from inhibition or displacement. For `CCc1c(C(=O)N[C@H]2C3(C)CCC(C3)C2(C)C)c2cccc(OC)c2n1CCN1CCOCC1` (some centres undefined), on Cannabinoid receptor 2 [1], the Ki came out at 0.103 µM.

With `COc1cc(F)cc2c(C(=O)N[C@H]3C4(C)CCC(C4)C3(C)C)c(C)n(CCN3CCOCC3)c12` (some centres undefined), the inhibition constant (Ki) at Cannabinoid receptor 2 [1] was found to be 0.018 µM.

As for `COc1cccc2c(C(=O)NC3CC(C)(C)CCC3(C)C)cn(CCN3CCOCC3)c12` (centres undefined), on Cannabinoid receptor 2 [1], the inhibition constant (Ki) worked out at 0.022 µM.

By inhibition is commonly meant the change of the read-out against control, counted positive when it falls. On Cannabinoid receptor 2 [2], `COc1ccc(C#N)c2c(C(=O)N[C@@H]3C4(C)CCC(C4)C3(C)C)c(C)n(CCN3CCOCC3)c12` (some centres undefined) had an inhibition of 33%.

Take `COc1cccc2c(C(=O)N[C@@H]3C(C)(C)[C@@H]4CC[C@@]3(C)C4)c(C)n(CCN3CCCCC3)c12`: the Ki at Cannabinoid receptor 2 [1] came to 0.089 µM.

For `COc1cc(Cl)cc2c(C(=O)N[C@@H]3C4(C)CCC(C4)C3(C)C)c(C)n(CCN3CCOCC3)c12` (some centres undefined), on Cannabinoid receptor 2 [1], the Ki came out at 0.251 µM.

`COc1cc(OC)c2c(c1)c(C(=O)N[C@@H]1C3(C)CCC(C3)C1(C)C)c(C)n2CCN1CCOCC1` (some centres undefined) registered an inhibition on Cannabinoid receptor 2 [2] of 0%.

Consider `COc1cccc2c(C(=O)NC3C(C)(C)[C@@H]4CC[C@@]3(C)C4)c(C)n(CCCN3CCOCC3)c12` (some centres undefined), for which, on Cannabinoid receptor 2 [1], the Ki came out at 0.025 µM.

As for `COC[C@H](Cc1ccccc1)NC(=O)c1c(C)n(CCN2CCOCC2)c2c(OC)cccc12`, the inhibition on Cannabinoid receptor 2 [2] was 6%.

On to `COC(=O)[C@H](Cc1ccccc1)NC(=O)c1c(C)n(CCN2CCOCC2)c2ccccc12`, for which the Ki at Cannabinoid receptor 2 [1] came out at 0.25 µM.

As to `CCCc1c(C(=O)N[C@@H]2C3(C)CCC(C3)C2(C)C)c2cccc(OC)c2n1CCN1CCOCC1` (some centres undefined), the inhibition at Cannabinoid receptor 2 [2] turned out to be 6%.

With `COc1cccc2c(C(=O)NC3C4(C)CCC(C4)C3(C)C)cn(CCN3CCOCC3)c12` (centres undefined), the Ki at Cannabinoid receptor 2 [1] turned out to be 0.012 µM.

Consider `COc1cccc2c(C(=O)N[C@@H]3C4(C)CCC(C4)C3(C)C)cn(CCN3CCOCC3)c12` (some centres undefined), for which the Ki at Cannabinoid receptor 2 [1] amounted to 0.013 µM.

Usually IC50 stands for the concentration that inhibits the measured activity by half. Read a high IC50 as weaker potency in that assay. As to `Cc1c(C(=O)c2cccc3ccccc23)c2cccc3c2n1[C@H](CN1CCOCC1)CO3` [WIN-552122], half-maximal inhibition in the test listed under Mus musculus (IC50) was put at 8 µM.

Turning to `CCCCCOc1cc(/C=C/C(=O)N[C@@H](Cc2ccccc2)C(=O)OC)ccc1OC`, in test [3], the Ratio worked out at 0.59. Moreover, the inhibition constant Ki on Cannabinoid receptor 2 [4] amounted to 0.086 µM. On Cannabinoid receptor 1 [5], the inhibition is 51%.

For `COc1cccc2c(C(=O)N[C@H](C)Cc3ccccc3)c(C)n(CCN3CCOCC3)c12`, at Cannabinoid receptor 2 [1], the Ki was 0.263 µM.

Turning to `CCC(=O)[C@H](Cc1ccccc1)NC(=O)c1c(C)n(CCN2CCOCC2)c2c(OC)cccc12`, the Ki at Cannabinoid receptor 2 [1] worked out at 0.024 µM.

For `COCCn1c(C)c(C(=O)NC2C(C)(C)[C@@H]3CC[C@@]2(C)C3)c2cccc(OC)c21` (some centres undefined), at Cannabinoid receptor 2 [1], the Ki came to 0.06 µM.

For `CCCCCOc1cc(/C=C/C(=O)N[C@@H](Cc2ccc(O)cc2)C(=O)OC)ccc1OC`, the inhibitory constant (Ki) at Cannabinoid receptor 1 [6] was determined as 5.7 µM; at Cannabinoid receptor 2 [4], 0.12 µM.

For the compound `COc1cccc2c(C(=O)N[C@H]3C4(C)CCC(C4)C3(C)C)c(C)n(CCN3CCOCC3)c12` (some centres undefined), the Ki on Cannabinoid receptor 2 [1] was 0.03 µM.

Take `COC(=O)[C@H](Cc1cccc(Cl)c1)NC(=O)c1c(C)n(CCN2CCOCC2)c2c(OC)cccc12`: the inhibition constant Ki on Cannabinoid receptor 2 [1] came out at 0.031 µM.

`COc1cccc2c(C(=O)N[C@H](C#N)Cc3ccccc3)c(C)n(CCN3CCOCC3)c12`: the inhibition at Cannabinoid receptor 2 [2] was found to be 18%.

As to `COC(=O)[C@H](Cc1cccs1)NC(=O)c1c(C)n(CCN2CCOCC2)c2c(OC)cccc12`, the Ki on Cannabinoid receptor 2 [1] was 0.012 µM.

Take `COc1cccc2c(C(=O)N[C@@H]3C4(C)CCC(C4)C3(C)C)c(C)n(CCN3CCOCC3)c12` (some centres undefined): the Ki at Cannabinoid receptor 2 [1] came to 0.041 µM.

Regarding `COc1ccc(Cl)c2c(C(=O)N[C@@H]3C4(C)CCC(C4)C3(C)C)c(C)n(CCN3CCOCC3)c12` (some centres undefined), the inhibition at Cannabinoid receptor 2 [2] was 11%.

Consider `COc1cccc2c(C(=O)N[C@@H](C)Cc3ccccc3)cn(CCN3CCOCC3)c12`, for which the Ki on Cannabinoid receptor 2 [1] was found to be 0.071 µM.

The compound `COc1ccc(Br)c2c(C(=O)N[C@@H]3C4(C)CCC(C4)C3(C)C)c(C)n(CCN3CCOCC3)c12` (some centres undefined) returned an inhibition at Cannabinoid receptor 2 [2] of 42%.

Regarding `COc1cccc2c(C(=O)NC3C(C)(C)[C@@H]4CC[C@@]3(C)C4)c(C)n(CCN(C)C)c12` (some centres undefined), at Cannabinoid receptor 2 [1], the Ki was found to be 0.505 µM.

For the compound `COc1cccc2c(C(=O)N[C@@H](Cc3ccccc3)c3ccon3)c(C)n(CCN3CCOCC3)c12`, the Ki at Cannabinoid receptor 2 [1] was 0.235 µM.

On to `COC(=O)[C@H](Cc1cscn1)NC(=O)c1c(C)n(CCN2CCOCC2)c2c(OC)cccc12`, for which, on Cannabinoid receptor 2 [1], the Ki came to 0.02 µM.

In the case of `COc1cccc2c(C(=O)N[C@@H](Cc3ccccc3)C(C)=O)c(C)n(CCN3CCOCC3)c12`, the Ki on Cannabinoid receptor 2 [1] is 0.008 µM.

Regarding `CCCCCn1c(C)c(C(=O)NC2C(C)(C)[C@@H]3CC[C@@]2(C)C3)c2cccc(OC)c21` (some centres undefined), the inhibition constant (Ki) on Cannabinoid receptor 2 [1] stood at 0.005 µM.

On to `COc1cccc2c(C(=O)N[C@@H](Cc3ccccc3)c3ccno3)c(C)n(CCN3CCOCC3)c12`, for which the Ki at Cannabinoid receptor 2 [1] amounted to 0.169 µM.

Turning to `COc1c(Cl)ccc2c(C(=O)N[C@@H]3C4(C)CCC(C4)C3(C)C)c(C)n(CCN3CCOCC3)c12` (some centres undefined), on Cannabinoid receptor 2 [2], the inhibition worked out at 15%.

Consider `COc1cccc2c(C(=O)N[C@@H](Cc3ccccc3)C(=O)N(C)C)c(C)n(CCN3CCOCC3)c12`, for which the inhibition at Cannabinoid receptor 2 [2] amounted to 29%.

As for `CO/N=C(\C)[C@H](Cc1ccccc1)NC(=O)c1c(C)n(CCN2CCOCC2)c2c(OC)cccc12`, the Ki on Cannabinoid receptor 2 [1] is 0.184 µM.

`COc1cccc2c(C(=O)NC3C4(C)CCC(C4)C3(C)C)c(C)n(CCN3CCCC3)c12` (centres undefined): the inhibition on Cannabinoid receptor 2 [2] turned out to be 25%.

Turning to `COc1cccc2c(C(=O)NC3CC(C)(C)CCC3(C)C)c(C)n(CCN3CCOCC3)c12` (centres undefined), at Cannabinoid receptor 2 [1], the inhibition constant (Ki) came out at 0.038 µM.

As for `CNC(=O)[C@H](Cc1ccccc1)NC(=O)c1c(C)n(CCN2CCOCC2)c2c(OC)cccc12`, the inhibitory constant (Ki) on Cannabinoid receptor 2 [1] is 0.294 µM.

As to `COc1cccc2c(C(=O)NC3CCCC3(C)C)c(C)n(CCN3CCOCC3)c12` (centres undefined), the Ki on Cannabinoid receptor 2 [1] was 0.205 µM.

Compound `COc1ccc2c(C(=O)N[C@@H]3C4(C)CCC(C4)C3(C)C)c(C)n(CCN3CCOCC3)c2c1OC` (some centres undefined) displayed an inhibition at Cannabinoid receptor 2 [2] of 0%.

Compound `COc1cccc2c(C(=O)N[C@@H](Cc3ccccc3)c3cc[nH]n3)c(C)n(CCN3CCOCC3)c12` returned an inhibition on Cannabinoid receptor 2 [2] of 7%.

On to `COC(=O)[C@H](Cc1ccccc1)NC(=O)c1c(C)n(CCN2CCOCC2)c2c(OC)cccc12`, for which the values for the inhibition constant Ki at Cannabinoid receptor 1 [6] and at Cannabinoid receptor 2 [4] were 4 µM and 0.008 µM, respectively. Besides, in the test filed under Mus musculus, the IC50 turned out to be 12 µM.

On Cannabinoid receptor 2 [2], `CC[C@H](Cc1ccccc1)NC(=O)c1c(C)n(CCN2CCOCC2)c2c(OC)cccc12` had an inhibition of 18%.

These data come from ChEMBL document CHEMBL1134897, “C-3 Amido-indole cannabinoid receptor modulators” (Bioorg Med Chem Lett, 2002).
